Shown are actives, neighbours in structure and some others; about 2.3% of the full set was active somewhere.
TRPC6 inhibitor – mouse TRPC6 channel inhibitors, primary screen, cell-based, HEK293, membrane potential dye. Short transient receptor potential channel 6 (Mus musculus), Q61143. ACh-evoked depolarization; hits give low values. B-score at 10 µM. 310,000 compounds, 1.1% hits. AID 2553, 2010;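 active = B-score under library mean minus 3 SD, initial fluorescence not abnormally high, positive integrated signal ratio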;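 note: B-score derived from integrated fluorescence ratio over the kinetic read; more negative B-score means stronger inhibition of depolarization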
Target sequence (Q61143 whole entry, looked up): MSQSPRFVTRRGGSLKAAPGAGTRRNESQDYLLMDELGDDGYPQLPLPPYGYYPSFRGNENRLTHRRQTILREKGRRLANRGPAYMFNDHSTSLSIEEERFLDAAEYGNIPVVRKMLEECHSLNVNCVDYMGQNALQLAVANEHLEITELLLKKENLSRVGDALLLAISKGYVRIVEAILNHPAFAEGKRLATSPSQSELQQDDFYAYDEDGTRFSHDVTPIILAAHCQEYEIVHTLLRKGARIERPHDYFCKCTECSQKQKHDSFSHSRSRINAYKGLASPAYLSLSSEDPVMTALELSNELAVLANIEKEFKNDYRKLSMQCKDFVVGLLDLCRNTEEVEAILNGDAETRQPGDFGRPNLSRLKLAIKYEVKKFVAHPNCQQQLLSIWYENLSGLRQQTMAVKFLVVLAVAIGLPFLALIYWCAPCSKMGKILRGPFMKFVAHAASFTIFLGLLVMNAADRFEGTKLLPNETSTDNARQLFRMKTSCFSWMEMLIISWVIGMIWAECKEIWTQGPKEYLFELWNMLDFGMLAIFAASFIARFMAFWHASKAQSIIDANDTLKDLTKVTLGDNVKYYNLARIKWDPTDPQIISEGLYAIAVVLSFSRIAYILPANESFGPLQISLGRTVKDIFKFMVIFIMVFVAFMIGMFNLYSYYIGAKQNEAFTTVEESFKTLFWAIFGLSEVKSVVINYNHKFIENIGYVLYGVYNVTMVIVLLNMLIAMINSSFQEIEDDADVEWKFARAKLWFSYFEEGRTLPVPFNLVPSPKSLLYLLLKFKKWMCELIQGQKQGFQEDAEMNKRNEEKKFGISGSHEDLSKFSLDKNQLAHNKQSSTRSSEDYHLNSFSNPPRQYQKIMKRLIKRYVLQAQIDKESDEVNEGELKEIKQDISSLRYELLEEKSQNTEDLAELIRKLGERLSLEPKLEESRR
TRPC4 PAM – positive allosteric modulators of TRPC4, primary screen, cell-based, mouse TRPC4beta, HEK293 mu-opioid, Fluo-4 calcium; 310,000 compounds, 0.42% hits; DAMGO EC20, Fluo-4 Ca2+ flux; hits give high values; B-score at 10 µM;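 active = B-score of calcium response area above 5 SD of library B-scores, with initial fluorescence ratio within 5 SD of library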;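 note: B-score of integrated fluorescence ratio over time as area under calcium response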
TRPC6 act – mouse TRPC6 channel activators, primary screen, cell-based, HEK293, membrane potential dye; AID 2550, 2010; B-score at 10 µM; Short transient receptor potential channel 6 (Mus musculus), Q61143; 310,000 compounds, 0.13% hits; HEK293-TRPC6 membrane potential dye fluorescence; hits give high values;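 active = B-score of the integrated fluorescence ratio above library mean plus 3 SD, and starting fluorescence ratio within library mean plus 5 SD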;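 note: higher score means more depolarization so channel activation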
TRPC4 agonist – activators of mouse TRPC4 channel, primary screen, Fluo4 calcium, HEK293 TRPC4beta/mu-opioid cells | 310,000 compounds, 0.49% hits | Fluo4 calcium fluorescence; hits give high values | Short transient receptor potential channel 4 (Mus musculus), Q9QUQ5 | B-score at 10 µM;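 active = B-score above 5 SD of library B-scores, and initial fluorescence ratio not above library mean plus 5 SD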;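 note: positive B-score marks a calcium rise read as TRPC4 activation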
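Test system: HEK293 cells stably co-expressing mouse TRPC4beta and mu-opioid receptor | Schedule: Fluo4 dye loading 45 min at room temperature, 110 s recording | Measured by: Kinetic Fluo4 calcium fluorescence, 5 s baseline at 1 Hz | Evaluation: B score of integrated ratio | Controls: Buffer (low) and maximal DAMGO (high)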
TRPC4 inh – inhibitors of mouse TRPC4 channel, primary screen, Fluo4 calcium, HEK293 TRPC4beta/mu-opioid cells | Short transient receptor potential channel 4 (Mus musculus), Q9QUQ5 | DAMGO-evoked Fluo4 calcium flux; hits give low values | B-score at 10 µM | 300,000 compounds, 0.39% hits;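 active = B-score over 3 SD under the library average, no early fluorescence shift, positive overall ratio signal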
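Assay system: HEK293 cells with stable TRPC4beta plus mu-opioid receptor expression; Probe or stimulus: DAMGO in two steps, submaximal then maximal; Dosing: single-point compound dosing; Measured by: Fluo4 calcium-dye fluorescence, kinetic read; Read-out basis: B score from integrated Fluo4 fluorescence ratio.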
* = called active by the depositor.

For O=[N+]([O-])c1cccc(NC(=S)N2CCN(c3ccccn3)CC2)c1 the results were TRPC6 inhibitor inactive, TRPC4 PAM inactive, TRPC6 act inactive, TRPC4 agonist inactive and TRPC4 inh inactive.
`CC(=O)c1cccc(NC(=S)NC(=O)CC(C)(C)C)c1` gave TRPC6 inhibitor inactive, TRPC4 PAM inactive, TRPC6 act inactive, TRPC4 agonist inactive and TRPC4 inh inactive.
`CC(C)CCN1CCN(Cc2cccc(C(F)(F)F)c2)CC1CCO` (configuration not stated) gave TRPC6 inhibitor inactive, TRPC4 PAM inactive, TRPC6 act inactive, TRPC4 agonist inactive and TRPC4 inh inactive.
Screening O=C(COc1ccc(S(=O)(=O)N2CCCC2)cc1Cl)N1CCN(c2ccccc2)CC1 returned TRPC6 inhibitor inactive, TRPC4 PAM 10*, TRPC6 act inactive, TRPC4 agonist inactive and TRPC4 inh inactive.
For COc1cc(/C=C2/C(=O)NN(c3cccc(C)c3)C2=O)ccc1OC(=O)c1ccco1 the results were TRPC6 inhibitor inactive, TRPC4 PAM 22*, TRPC6 act inactive, TRPC4 agonist inactive and TRPC4 inh inactive.
COC(=O)c1ccc(NC(=O)CCN2CCN(Cc3ccccc3)CC2)cc1 was read as TRPC6 inhibitor inactive, TRPC4 PAM 27*, TRPC6 act inactive, TRPC4 agonist inactive and TRPC4 inh inactive.
CCCCN(CC)CCNC(=O)c1cc2c(=O)n(C)c3ccccc3c2s1 was read as TRPC6 inhibitor inactive, TRPC4 PAM 16*, TRPC6 act inactive, TRPC4 agonist inactive and TRPC4 inh inactive.
For CCOc1cc(CNCCO)cc(Br)c1OCc1ccccc1Cl the results were TRPC6 inhibitor inactive, TRPC4 PAM inactive, TRPC6 act inactive, TRPC4 agonist inactive and TRPC4 inh inactive.
CN(Cc1cccc(F)c1)CC(O)COCc1ccccc1Cl (configuration not stated) was read as TRPC6 inhibitor inactive, TRPC4 PAM inactive, TRPC6 act inactive, TRPC4 agonist inactive and TRPC4 inh -6*.
For COc1ccccc1CCNC(=O)c1ccc(Br)s1 the results were TRPC6 inhibitor inactive, TRPC4 PAM inactive, TRPC6 act inactive, TRPC4 agonist inactive and TRPC4 inh inactive.
Screening Fc1cccc(Cl)c1C1Nc2cccc3cccc(c23)N1 returned TRPC6 inhibitor inactive, TRPC4 PAM inactive, TRPC6 act inactive, TRPC4 agonist inactive and TRPC4 inh inactive.
Screening CC(=O)Nc1cc(NC(C)=O)cc(C(=O)OCC(=O)Nc2ccc(S(=O)(=O)NC3=NCCCCC3)cc2)c1 returned TRPC6 inhibitor inactive, TRPC4 PAM inactive, TRPC6 act inactive, TRPC4 agonist inactive and TRPC4 inh inactive.
`COc1cc(NS(=O)(=O)c2ccc(NC(=O)CCC(=O)O)cc2)nc(OC)n1` gave TRPC6 inhibitor inactive, TRPC4 PAM 10*, TRPC6 act inactive, TRPC4 agonist inactive and TRPC4 inh inactive.
For CCN(CC)C(=O)Cn1cnc2sc(C(=O)NCCCN3CCOCC3)c(C)c2c1=O the results were TRPC6 inhibitor inactive, TRPC4 PAM inactive, TRPC6 act inactive, TRPC4 agonist inactive and TRPC4 inh inactive.
Screening Cc1ccc2nc(Cl)c3cc(C(=O)N(CCN(C)C)Cc4ccco4)sc3c2c1 returned TRPC6 inhibitor inactive, TRPC4 PAM inactive, TRPC6 act inactive, TRPC4 agonist 54* and TRPC4 inh inactive.
For O=C(NCCN1CCN(c2ccccc2)CC1)c1cccn2c(=O)c3ccccc3nc12 the results were TRPC6 inhibitor inactive, TRPC4 PAM inactive, TRPC6 act inactive, TRPC4 agonist inactive and TRPC4 inh inactive.
`CC1CC(O)(CC(O)(c2ccccc2)c2ccccc2)C(C)CN1C` (configuration not stated) gave TRPC6 inhibitor inactive, TRPC4 PAM inactive, TRPC6 act inactive, TRPC4 agonist inactive and TRPC4 inh inactive.
Screening CCOc1ccc(NC2OCC(O)C(O)C2O)c([N+](=O)[O-])c1 (configuration not stated) returned TRPC6 inhibitor inactive, TRPC4 PAM inactive, TRPC6 act inactive, TRPC4 agonist inactive and TRPC4 inh inactive.
`O=C(c1ccc(Cl)cc1)C1CCCN(Cc2cccn2-c2cccnc2)C1` (configuration not stated) gave TRPC6 inhibitor inactive, TRPC4 PAM inactive, TRPC6 act inactive, TRPC4 agonist inactive and TRPC4 inh inactive.
COC(=O)[C@@]12CCCCN1[C@H](c1ccc(-c3ccccc3)cc1)[C@@H]1C(=O)N(C)C(=O)[C@@H]12 was read as TRPC6 inhibitor inactive, TRPC4 PAM 18*, TRPC6 act inactive, TRPC4 agonist inactive and TRPC4 inh inactive.
`COc1ccccc1/C=C/CN1CCCC(CCC(=O)NCc2ccccc2F)C1` (configuration not stated) gave TRPC6 inhibitor inactive, TRPC4 PAM inactive, TRPC6 act inactive, TRPC4 agonist 113* and TRPC4 inh -6*.
Screening CCOc1ccc(OCc2ccc(C(=O)NCc3ccncc3)o2)cc1 returned TRPC6 inhibitor inactive, TRPC4 PAM inactive, TRPC6 act inactive, TRPC4 agonist inactive and TRPC4 inh inactive.
Screening CCc1nc(NCCc2ccccn2)c2nnn(Cc3ccccc3F)c2n1 returned TRPC6 inhibitor inactive, TRPC4 PAM inactive, TRPC6 act inactive, TRPC4 agonist 186* and TRPC4 inh inactive.
`CCOC(=O)C1CCCN(CC(=O)c2ccc(F)cc2)C1` (configuration not stated) gave TRPC6 inhibitor inactive, TRPC4 PAM inactive, TRPC6 act inactive, TRPC4 agonist 81* and TRPC4 inh inactive.
For C=CCNC(=O)C1CC2Cn3c(nc4cc(Cl)c(Cl)cc43)C2N1C (configuration not stated) the results were TRPC6 inhibitor inactive, TRPC4 PAM inactive, TRPC6 act inactive, TRPC4 agonist inactive and TRPC4 inh inactive.
`COc1ccc(-c2nn(-c3ccccc3C)cc2CNC(C)c2cn(C)nc2C)cc1F` (configuration not stated) gave TRPC6 inhibitor inactive, TRPC4 PAM inactive, TRPC6 act inactive, TRPC4 agonist 118* and TRPC4 inh inactive.
CC1CC(C)CN(CCCNS(=O)(=O)c2ccc3c(c2)CCN3C(=O)C2CC2)C1 (configuration not stated) was read as TRPC6 inhibitor inactive, TRPC4 PAM inactive, TRPC6 act inactive, TRPC4 agonist 66* and TRPC4 inh inactive.
`CC1CN(S(=O)(=O)c2ccc(F)cc2)C(C)N1C(=O)N1CCOCC1` (configuration not stated) gave TRPC6 inhibitor inactive, TRPC4 PAM inactive, TRPC6 act inactive, TRPC4 agonist inactive and TRPC4 inh inactive.
For CCN1CCN(c2ccc(S(=O)(=O)N3CCCCC3)cc2NC(=O)COc2ccc(F)cc2Cl)CC1 the results were TRPC6 inhibitor inactive, TRPC4 PAM 12*, TRPC6 act inactive, TRPC4 agonist inactive and TRPC4 inh inactive.
